Data reported in ChEMBL document CHEMBL1123031, “Adriamycin analogues. rationale, synthesis, and preliminary antitumor evaluation of highly active DNA-nonbinding N-(trifluoroacetyl)adriamycin 14-O-hemiester derivatives” (1985).
pIC50: −log10 of the molar value.

How the values were obtained:
Type in all cases: functional
[1] = test system: Mus musculus; test: In vivo percent increase in life span relative to untreated controls in B6D2F1/J male mice at dose 20 mg/kg
[2] = test system: Mus musculus; test: In vivo percent increase in life span relative to untreated controls in B6D2F1/J male mice at dose 30 mg/kg
[3] = test system: Mus musculus; test: In vivo percent increase in life span relative to untreated controls in B6D2F1/J male mice at dose 50 mg/kg
[4] = test system: Mus musculus; test: In vivo antitumor efficacy expressed as number survivors in 60-days out of 7 male mice at dose 60 mg/kg; Value represented as = 5/7
[5] = test system: CCRF-CEM; test: In vitro inhibitory activity against CCRF-CEM cell growth in culture, after 48-h incubation.; conditions: Homo sapiens, read-out: ID50 (the source's name)
Procedure, shortened: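 Human lymphoblastic leukemia CCRF-CEM cells grown in culture with drug for 48 h. ID50 is the drug concentration that inhibits culture growth by 50% relative to untreated controls, reported in μM.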

[6] = test system: Mus musculus; test: In vivo antitumor efficacy expressed as number survivors in 60-days out of 7 male mice at dose 30 mg/kg; Value represented as = 4/7
[7] = test system: Mus musculus; test: In vivo antitumor efficacy expressed as number survivors in 60-days out of 7 male mice at dose 50 mg/kg; Value represented as = 5/7
[8] = test system: Mus musculus; test: In vivo percent increase in life span relative to untreated controls in B6D2F1/J male mice at dose 60 mg/kg
[9] = test system: Mus musculus; test: In vivo percent increase in life span relative to untreated controls in B6D2F1/J male mice at dose 40 mg/kg
[10] = test system: Mus musculus; test: In vivo antitumor efficacy expressed as number survivors in 60-days out of 7 male mice at dose 20 mg/kg; Value represented as = 3/7
[11] = test system: Mus musculus; test: In vivo antitumor efficacy expressed as number survivors in 60-days out of 7 male mice at dose 40 mg/kg; Value represented as = 6/7
[12] = test system: Mus musculus; test: In vivo percent increase in life span relative to untreated controls in B6D2F1/J male mice at dose 70 mg/kg
[13] = test system: Mus musculus; test: In vivo antitumor efficacy expressed as number survivors in 60-days out of 7 male mice at dose 60 mg/kg; Value represented as = 6/7
[14] = test system: Mus musculus; test: In vivo antitumor efficacy expressed as number survivors in 60-days out of 7 male mice at dose 70 mg/kg; Value represented as = 7/7
[15] = test system: Mus musculus; test: In vivo antitumor efficacy expressed as number survivors in 60-days out of 7 male mice at dose 50 mg/kg; Value represented as = 2/7
[16] = test system: Mus musculus; test: In vivo antitumor efficacy expressed as number survivors in 60-days out of 7 male mice at dose 60 mg/kg; Value represented as = 4/7
[17] = test system: Mus musculus; test: In vivo antitumor efficacy expressed as number survivors in 60-days out of 7 male mice at dose 40 mg/kg; Value represented as = 1/7
[18] = test system: Mus musculus; test: In vivo antitumor efficacy expressed as number survivors in 60-days out of 7 male mice at dose 30 mg/kg; Value represented as = 0/7
[19] = test system: Mus musculus; test: In vivo antitumor efficacy expressed as number survivors in 60-days out of 7 male mice at dose 70 mg/kg; Value represented as = 4/7
[20] = test system: Mus musculus; test: In vivo antitumor efficacy expressed as number survivors in 60-days out of 7 male mice at dose 70 mg/kg; Value represented as = 6/7
[21] = test system: Mus musculus; test: In vivo antitumor efficacy expressed as number survivors in 60-days out of 7 male mice at dose 40 mg/kg; Value represented as = 0/7
[22] = test system: Mus musculus; test: In vivo antitumor efficacy expressed as number survivors in 60-days out of 7 male mice at dose 50 mg/kg; Value represented as = 4/7
[23] = test system: Mus musculus; test: In vivo antitumor efficacy expressed as number survivors in 60-days out of 7 male mice at dose 50 mg/kg; Value represented as = 1/7
[24] = test system: Mus musculus; test: In vivo antitumor efficacy expressed as number survivors in 60-days out of 7 male mice at dose 60 mg/kg; Value represented as = 7/7
[25] = test system: Mus musculus; test: In vivo antitumor efficacy expressed as number survivors in 60-days out of 7 male mice at dose 40 mg/kg; Value represented as = 3/7
[26] = test system: Mus musculus; test: In vivo antitumor efficacy expressed as number survivors in 60-days out of 7 male mice at dose 50 mg/kg; Value represented as = 0/7
[27] = test system: Mus musculus; test: In vivo antitumor efficacy expressed as number survivors in 60-days out of 7 male mice at dose 60 mg/kg; Value represented as = 1/7
[28] = test system: Mus musculus; test: In vivo antitumor efficacy expressed as number survivors in 60-days out of 7 male mice at dose 70 mg/kg; Value represented as = 1/7
[29] = test system: Mus musculus; test: In vivo antitumor efficacy expressed as number survivors in 60-days out of 7 male mice at dose 60 mg/kg; Value represented as = 0/7
[30] = test system: Mus musculus; test: In vivo antitumor efficacy expressed as number survivors in 60-days out of 7 male mice at dose 2 mg/kg; Value represented as = 0/7
[31] = test system: Mus musculus; test: In vivo percent increase in life span relative to untreated controls in B6D2F1/J male mice at dose 4 mg/kg
[32] = test system: Mus musculus; test: In vivo antitumor efficacy expressed as number survivors in 60-days out of 7 male mice at dose 5 mg/kg; Value represented as = 0/7
[33] = test system: Mus musculus; test: In vivo percent increase in life span relative to untreated controls in B6D2F1/J male mice at dose 3 mg/kg
[34] = test system: Mus musculus; test: In vivo percent increase in life span relative to untreated controls in B6D2F1/J male mice at dose 2 mg/kg
[35] = test system: Mus musculus; test: In vivo antitumor efficacy expressed as number survivors in 60-days out of 7 male mice at dose 3 mg/kg; Value represented as = 0/7
[36] = test system: Mus musculus; test: In vivo antitumor efficacy expressed as number survivors in 60-days out of 7 male mice at dose 1 mg/kg; Value represented as = 0/7
[37] = test system: Mus musculus; test: In vivo percent increase in life span relative to untreated controls in B6D2F1/J male mice at dose 1 mg/kg
[38] = test system: Mus musculus; test: In vivo antitumor efficacy expressed as number survivors in 60-days out of 7 male mice at dose 4 mg/kg; Value represented as = 0/7

CCCCC(=O)OCC(=O)[C@]1(O)Cc2c(O)c3c(c(O)c2[C@@H](OC2CC(NC(=O)C(F)(F)F)C(O)C(C)O2)C1)C(=O)c1c(OC)cccc1C3=O (some centres undefined)
ILS at 20 mg/kg [1]: 281% | ILS at 30 mg/kg [2]: > 445% | ILS at 50 mg/kg [3]: > 445% | Survivors [4]: 5 | pIC50 [5]: 6.62 | Survivors [6]: 4 | Survivors [7]: 5 | ILS at 60 mg/kg [8]: > 445% | ILS at 40 mg/kg [9]: > 445% | Survivors [10]: 3 | Survivors [11]: 6

COc1cccc2c1C(=O)c1c(O)c3c(c(O)c1C2=O)C[C@@](O)(C(=O)COC(=O)CCCCC(=O)O)C[C@@H]3OC1CC(NC(=O)C(F)(F)F)C(O)C(C)O1 (some centres undefined)
ILS at 70 mg/kg [12]: > 445% | ILS at 50 mg/kg [3]: > 445% | pIC50 [5]: 6.51 | Survivors [7]: 5 | Survivors [13]: 6 | Survivors [14]: 7 | ILS at 60 mg/kg [8]: > 445% | ILS at 40 mg/kg [9]: > 445% | Survivors [11]: 6

COc1cccc2c1C(=O)c1c(O)c3c(c(O)c1C2=O)C[C@@](O)(C(=O)COC(=O)CCCC(=O)O)C[C@@H]3OC1CC(NC(=O)C(F)(F)F)C(O)C(C)O1 (some centres undefined)
Survivors [15]: 2 | Survivors [16]: 4 | ILS at 30 mg/kg [2]: 81% | Survivors [17]: 1 | ILS at 70 mg/kg [12]: > 445% | ILS at 50 mg/kg [3]: 172% | Survivors [18]: 0 | pIC50 [5]: 6.55 | ILS at 60 mg/kg [8]: > 445% | ILS at 40 mg/kg [9]: 109% | Survivors [19]: 4

COc1cccc2c1C(=O)c1c(O)c3c(c(O)c1C2=O)C[C@@](O)(C(=O)COC(=O)CCCCCCCCC(=O)O)C[C@@H]3OC1CC(NC(=O)C(F)(F)F)C(O)C(C)O1 (some centres undefined)
Survivors [20]: 6 | ILS at 70 mg/kg [12]: > 445% | ILS at 50 mg/kg [3]: > 445% | Survivors [4]: 5 | Survivors [21]: 0 | Survivors [22]: 4 | pIC50 [5]: 6.30 | ILS at 60 mg/kg [8]: > 445% | ILS at 40 mg/kg [9]: 109%

COc1cccc2c1C(=O)c1c(O)c3c(c(O)c1C2=O)C[C@@](O)(C(=O)COC(=O)CCCCCC(=O)O)C[C@@H]3OC1CC(NC(=O)C(F)(F)F)C(O)C(C)O1 (some centres undefined)
Survivors [23]: 1 | Survivors [20]: 6 | ILS at 70 mg/kg [12]: > 445% | ILS at 50 mg/kg [3]: 136% | Survivors [24]: 7 | pIC50 [5]: 6.44 | Survivors [25]: 3 | ILS at 60 mg/kg [8]: > 445% | ILS at 40 mg/kg [9]: 181%

COc1cccc2c1C(=O)c1c(O)c3c(c(O)c1C2=O)C[C@@](O)(C(=O)CO)C[C@@H]3OC1CC(NC(=O)C(F)(F)F)C(O)C(C)O1 (some centres undefined)
pIC50 [5]: 6.64

COc1cccc2c1C(=O)c1c(O)c3c(c(O)c1C2=O)C[C@@](O)(C(=O)COC(=O)CC(=O)O)C[C@@H]3OC1CC(NC(=O)C(F)(F)F)C(O)C(C)O1 (some centres undefined)
Survivors [26]: 0 | ILS at 70 mg/kg [12]: 154% | ILS at 50 mg/kg [3]: 109% | Survivors [27]: 1 | Survivors [21]: 0 | Survivors [28]: 1 | pIC50 [5]: 6.48 | ILS at 60 mg/kg [8]: 136% | ILS at 40 mg/kg [9]: 109%

COc1cccc2c1C(=O)c1c(O)c3c(c(O)c1C2=O)C[C@@](O)(C(=O)COC(=O)CCC(=O)O)C[C@@H]3OC1CC(NC(=O)C(F)(F)F)C(O)C(C)O1 (some centres undefined)
Survivors [26]: 0 | ILS at 70 mg/kg [12]: 190% | ILS at 50 mg/kg [3]: 118% | Survivors [29]: 0 | Survivors [21]: 0 | Survivors [28]: 1 | pIC50 [5]: 6.52 | ILS at 60 mg/kg [8]: 127% | ILS at 40 mg/kg [9]: 127%

COc1cccc2c1C(=O)c1c(O)c3c(c(O)c1C2=O)C[C@@](O)(C(=O)COC(=O)CCCCCCCC(=O)O)C[C@@H]3OC1CC(NC(=O)C(F)(F)F)C(O)C(C)O1 (some centres undefined)
ILS at 30 mg/kg [2]: 445% | ILS at 70 mg/kg [12]: > 445% | ILS at 50 mg/kg [3]: > 445% | Survivors [4]: 5 | pIC50 [5]: 6.36 | Survivors [6]: 4 | Survivors [25]: 3 | Survivors [7]: 5 | Survivors [14]: 7 | ILS at 60 mg/kg [8]: > 445% | ILS at 40 mg/kg [9]: 172%

COc1cccc2c1C(=O)c1c(O)c3c(c(O)c1C2=O)C[C@@](O)(C(=O)CO)C[C@@H]3O[C@H]1C[C@H](N)[C@H](O)[C@H](C)O1 [DOXORUBICIN]
Survivors [30]: 0 | ILS at 4 mg/kg [31]: 63% | Survivors [32]: 0 | ILS at 3 mg/kg [33]: 181% | ILS at 2 mg/kg [34]: 90% | Survivors [35]: 0 | Survivors [36]: 0 | pIC50 [5]: 7.30 | ILS at 1 mg/kg [37]: 81% | Survivors [38]: 0
